Measurements reported in article PMC3566476 (Neuropharmacology, 2010).
Read-outs that look alike come from different tables or passages of the source.

Experiments:
[1] = system: rat neuropathic pain model; details: ref Knabl et al., 2008, cited from earlier work; for Analgesic effect during repeated administration (tolerance): once per day for nine days
locomotor activity = test: Locomotor activity; type: in vivo, mouse
Method in brief: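 Male mice (7–12 weeks) were tested in the light phase. Sixty min after i.p. test compound (16, 48, 100, 160 mg/kg) or vehicle, each mouse was placed in a 20-cm circular enclosure with 4 photocells. Total photocell interruptions were counted over 1 h. n = 10/group; one-way ANOVA with Scheffe post hoc test.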

[2] = system: chronic constriction injury (CCI) of the sciatic nerve; test: CCI neuropathic pain model, mechanical sensitization; type: in vivo, mouse
motor coordination = details: mouse, in vivo, ip
[3] = system: zymosan A induced inflammatory hyperalgesia; test: Zymosan A model of inflammatory pain, mechanical sensitization; type: in vivo, mouse; details: 48 hours after zymosan A, 16 mg / kg i.p., 3 hours, n = 6
Method in brief: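 Zymosan A (0.06 mg in 20 μl 0.9% NaCl) was injected s.c. into the left plantar hindpaw of male mice. After 48 h, test compound 16 mg/kg or vehicle was given i.p. Dynamic von Frey withdrawal thresholds were monitored for 3 h (4–5 readings averaged). AUC used the day-2 pre-drug baseline subtracted. n = 6/group; unpaired t-test.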

α1β3γ2 GABAA receptor = test: [3H]flumazenil competition binding, L cells α1β3γ2; details: L cells α1β3γ2, [3H]flumazenil
Method in brief: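 L(-tk) cells stably expressing α1β3γ2 were grown in DMEM/10% FBS and induced with 1 μM dexamethasone (final), then harvested 3–4 days later. Cells were sonicated in 10 mM Tris-HCl pH 7.4, 100 mM KCl with protease inhibitors; the 100,000 g pellet was used. About 200 μg protein was incubated with increasing test compound and 1.2 nM [3H]flumazenil for 90 min on ice, then filtered. Nonspecific binding: 10 μM clonazepam. 4–5 independent runs.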

sedation [4] = details: at anxiolytic doses; ref Fischer et al., 2010; cited from earlier work
[5] = system: chronic constriction injury (CCI) of the sciatic nerve; test: CCI neuropathic pain model, heat hyperalgesia; type: in vivo, mouse
Method in brief: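 Male mice (7–12 weeks) had left sciatic nerve CCI under 2% isoflurane, with three loose chromic gut ligatures. On day 7, test compound 16 mg/kg or vehicle was given i.p. Radiant-heat paw withdrawal latency (plantar test) was taken for 3 h, with 4–5 readings averaged per time point and ipsi/contralateral paws tested alternately. AUC used the pre-drug baseline subtracted. n = 6/group; unpaired t-test.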

[6] = molecular target: native GABAA receptors in membranes prepared from brain; test: [3H]flumazenil competition binding, brain membranes; details: mouse brain membranes, 1.2 nM [3H]flumazenil, mean ± SD of 3
Method in brief: (§1)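 Brain or spinal cord from male C57BL/6 mice (25–30 g) was homogenized in 10 mM Tris pH 7.4, 150 mM NaCl with protease inhibitors. Spins at 1000 g then 20,000 g (4°C); the pellet was washed in 10 mM Tris-HCl pH 7.4, 100 mM KCl. About 50 μg protein was incubated with increasing test compound and 1.2 nM [3H]flumazenil, 90 min on ice, then filtered. Nonspecific binding: 10 μM clonazepam. Scintillation counting; 3 independent runs.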

[7] = system: chronic constriction injury (CCI) of the sciatic nerve; test: Tolerance development in the CCI model; type: in vivo, mouse; details: 16 mg / kg i.p. once daily for 9 days, CCI mice, versus chronic vehicle
Method in brief: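 Starting day 7 after left sciatic CCI, mice got test compound 16 mg/kg or vehicle i.p. once daily for 9 days. On day 10, each group was split to receive acute vehicle or 16 mg/kg i.p. Dynamic von Frey thresholds were followed for 3 h (4–5 readings averaged). %MPE was taken after 3, 5 and 10 days of treatment. n = 6/group.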

[8] = Pharmacokinetics of HZ166 in the brain; type: in vivo, mouse; details: 48 mg / kg i.p.
α2β3γ2 GABAA receptor = α2β3γ2 GABAA receptor (Homo sapiens, UniProt P18507+P47869); test: [3H]flumazenil competition binding, L cells α2β3γ2; details: recombinant receptors, α2 versus α1
[9] = molecular target: native GABAA receptors in membranes derived from spinal cord; test: [3H]flumazenil competition binding, spinal cord membranes; details: mouse spinal cord membranes, 1.2 nM [3H]flumazenil, mean ± SD of 3
Method in brief: as §1

sedation [10] = details: clinical development stopped; ref Atack et al., 2010; cited from earlier work
[11] = i.p., 60 min recording starting 60 min after injection
[12] = CCI mice day 7, i.p., mechanical sensitization, Hill fit

## CN1CC[C@]23c4c5ccc(O)c4O[C@H]2[C@@H](O)C=C[C@H]3[C@H]1C5 [morphine]
[1]
  Analgesic effect during repeated administration (tolerance): complete tolerance developed

## NCC1(CC(=O)O)CCCCC1 [gabapentin, reference compound]
Locomotor activity; [11]
  Doses with significant reduction in locomotor activity: ≥ 30 mg/kg
[2]; [12]
  Emax (maximum antihyperalgesic effect, %MPE): 84 ± 1.4%
[2]; Mus musculus, ip, read-out: ED50 antihyperalgesia
  ED50: 6.2 ± 0.4 mg/kg
Motor coordination; male
  Dose causing significant impairment of motor performance in the rotarod test: 90 mg/kg
  Doses that did not interfere with rotarod performance: ≤ 30 mg/kg

## CCOC(=O)c1ncn2c1CN(C)C(=O)c1cc(F)ccc1-2 [Flumazenil, flumazenil, reference compound]
[2]; flumazenil 10 mg / kg i.p., HZ166 16 mg / kg
  Effect of flumazenil on the antihyperalgesic effect of HZ166: almost completely reversed

## Cn1ncnc1COc1nn2c(-c3cc(F)ccc3F)nnc2cc1C(C)(C)C [L-838,417]
[1]
  Analgesic effect during repeated administration (tolerance): did not decline
  Antihyperalgesic activity in rat neuropathic pain model: good antihyperalgesic activity

## C#Cc1ccc2c(c1)C(c1ccccn1)=NCc1c(C(=O)OCC)ncn1-2 [HZ166]
[3]
  AUC of mechanical PWT: […]
Locomotor activity; estimated from locomotor activity, Fig. 6
  estimated ED50 sedation: 97 mg/kg
Locomotor activity; [11]
  Motor activity at 16 and 48 mg / kg: did not significantly impair motor activity
  Motor activity at 100 and 160 mg / kg: Significant reduction of activity
α1β3γ2 GABAA receptor
  Ki: […]
Sedation [4]
  Sedation in primates: does not cause sedation
[5]; CCI mice day 7, 16 mg / kg i.p., 3 hours, n = 6
  AUC of PWL, injured paw: […]
[5]; CCI mice, 16 mg / kg i.p.
  Time of peak effect on PWL after i.p. administration: […]
[2]; CCI mice day 7, i.p., mechanical sensitization, %MPE at 1 h, Hill fit
  ED50 antihyperalgesia: […]
[2]; [12]
  Emax (maximum antihyperalgesic effect, %MPE): […]
[2]; CCI mice, i.p.
  Time of maximum effect on ipsilateral PWT after injection: […]
[2]; CCI mice, i.p., %MPE at 1 h
  Doses with statistically significant antihyperalgesic effects: […]
[2]; CCI mice, i.p., uninjured paw
  PWTs of the contralateral paw: not affected
[6]
  Ki: […]
[7]
  Tolerance development (analgesic activity after chronic treatment): no loss of antihyperalgesic activity
[8]; CCI operated mice
  tmax in brain: […]
[8]; initial elimination phase
  estimated α half-life (brain): […]
[8]; β-phase
  estimated apparent terminal half-life (brain): […]
Motor coordination
  Doses that did not interfere with rotarod performance: […]
α2β3γ2 GABAA receptor
  Affinity to α2-GABAA receptors higher than that to α1-GABAA receptors: about 40%
[9]
  Ki: […]

## MRK409
Sedation [10]
  Sedation in humans: sedative effects in man
